Assay outcomes (PubChem)
A1 apoptosis 2: A1 inhibition read as caspase activation | caspase activation, % (test concentration not listed) | 24,000 tested, under 10 active | MEF A1-2A-BIM cells, caspase-Glo luminescence, 3 h; percent of clofoctol response, DMSO zero; in the data active means caspase activation above about 5.9%
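Test system – A1-2A-BIM-expressing MEF cells · Input – 2500 cells/well · Medium – RPMI-1640 growth medium with 10% FBS · Compound dosing – 50 nL pinned compound · Timing – 3 h compound exposure at 37 °C · Technique – Caspase-Glo luminescence (DEVD substrate) · Evaluation – Caspase-3/7 activity from luminescence increase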
INS-1E rescue: rescue of cytokine-induced death in INS-1E beta cells; INS-1E cytokine-induced death, ATP luminescence, 48 h; normalised: neutral wells 0, positive control 100; hit rate 0.1% among 20,000; protection from cytokine-induced ATP loss, % at 10 µM;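 active means mean replicate protection from cytokine-induced ATP loss at least 50% and at least 75% of replicates each reaching 50%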
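Assay system: INS-1E rat insulinoma cells. Amount: 8000 cells per well. Medium: phenol-red-free RPMI with 5% fetal bovine serum. Reagent: IL-1β, TNF-α and IFN-γ cytokine mix. Doses: one compound concentration, pin transfer. Schedule: 48 h co-treatment, 10 min post-lysis read. Detection: CellTiter-Glo luminescence measuring cellular ATP.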
T cruzi HTS: inhibitors of intracellular Trypanosoma cruzi | intracellular Trypanosoma cruzi in host cells, plate reader | activity score (inhibition), % at 5.01 µM | hit rate 4.9% among 22,000; in the data active means activity score above about 55%;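 further: parasites and compound incubated about four days before reading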
Large screens that a line does not name were inactive. The entries come from a sample that favours hits as a whole.

C[C@@H]1CN([C@H](C)CO)C(=O)Cc2cc(NC(=O)Nc3ccc(C(F)(F)F)cc3)ccc2O[C@H]1CN(C)CC1CC1	none
C[C@H](CO)N1C[C@H](C)[C@@H](CN(C)Cc2ccc(Oc3ccccc3)cc2)Oc2c(NC(=O)c3nc4ccccc4s3)cccc2C1=O	T cruzi HTS 66 (no result: A1 apoptosis 2)
O=C(O)CCCCCCC(=O)N/N=C/c1ccc(-c2cccc(Cl)c2)o1	none (no result: A1 apoptosis 2)
C[C@@H]1CCCCO[C@@H](CN(C)Cc2ccc(Cl)c(Cl)c2)[C@@H](C)CN([C@H](C)CO)C(=O)c2cc(NC(=O)C3CCCCC3)ccc2O1	T cruzi HTS 88 (no result: A1 apoptosis 2)
O=C(O)CCCCCCC(=O)N/N=C/c1ccccn1	none (no result: A1 apoptosis 2)
C[C@@H]1CN([C@H](C)CO)C(=O)Cc2cc(NC(=O)Nc3ccc(C(F)(F)F)cc3)ccc2O[C@H]1CN(C)Cc1ccc(Cl)c(Cl)c1	none (no result: A1 apoptosis 2)
C[C@H](CO)N1C[C@H](C)[C@H](CN(C)S(C)(=O)=O)Oc2ncc(C#Cc3ccc(F)cc3)cc2C1=O	none (no result: A1 apoptosis 2, INS-1E rescue)
O=C(N/N=C/c1ccc(Br)cc1)c1ccccn1	none
C[C@H](CO)N1C[C@H](C)[C@@H](CN(C)S(=O)(=O)c2ccc(Cl)cc2)Oc2ccc(NC(=O)Cc3cn(C)c4ccccc34)cc2CC1=O	none (no result: INS-1E rescue, T cruzi HTS)
CC(C)(C)OC(=O)NC1(/C=N/NC(=O)CCCCCCC(=O)O)CCCC1	none
COc1cc2c(cc1OC)CN(C(=O)[C@@H]1[C@H]3C(=O)O[C@H](c4ccccc4)[C@H](c4ccccc4)N3[C@H](c3ccc(O)cc3)[C@@]13C(=O)Nc1ccc(C#CC4=CCCCC4)cc13)CC2	none (no result: INS-1E rescue, T cruzi HTS)
O=C(CCCCCC(=O)N/N=C/c1ccc([N+](=O)[O-])c(O)c1)NO	none
C[C@H]1CN([C@@H](C)CO)C(=O)Cc2cc(NS(=O)(=O)c3ccc(F)cc3)ccc2O[C@H]1CN(C)Cc1ccc(C(=O)Nc2ccccc2N)cc1	T cruzi HTS 71 (no result: A1 apoptosis 2)
C[C@@H]1CN([C@@H](C)CO)C(=O)c2cccc(NC(=O)c3nc4ccccc4s3)c2O[C@H]1CN(C)Cc1ccc2c(c1)OCO2	T cruzi HTS 61
CC(C)(C)NC(=O)C(COCc1ccccc1)OC(=O)c1ccccc1 (stereo unspecified)	none (no result: INS-1E rescue, T cruzi HTS)
Cc1ncc(CO)c(/C=N/NC(=O)c2ccccn2)c1O	none
COc1ccc(S(=O)(=O)Nc2ccc3c(c2)CC(=O)N([C@H](C)CO)C[C@H](C)[C@H](CN(C)S(=O)(=O)c2ccc(Cl)cc2)O3)cc1	none
C[C@H]1CN([C@@H](C)CO)C(=O)Cc2cc(NS(=O)(=O)c3ccccc3)ccc2O[C@@H]1CN(C)Cc1ccc(C(F)(F)F)cc1	T cruzi HTS 67 (no result: A1 apoptosis 2)
C[C@@H]1CN([C@@H](C)CO)C(=O)c2cccc(NC(=O)c3ccncc3)c2O[C@@H]1CN(C)Cc1ccc(C(=O)O)cc1	none
C[C@H]1CN([C@@H](C)CO)C(=O)Cc2cc(NC(=O)Nc3ccc(C(F)(F)F)cc3)ccc2O[C@H]1CN(C)S(=O)(=O)c1cccs1	none
C[C@H](CO)N1C[C@H](C)[C@H](CN(C)Cc2ccc(C(F)(F)F)cc2)Oc2ccc(NS(=O)(=O)c3cccs3)cc2C1=O	T cruzi HTS 58 (no result: A1 apoptosis 2)
COc1ccc(S(=O)(=O)N(C)C[C@H]2Oc3ccc(NS(=O)(=O)c4ccc(Cl)cc4)cc3CC(=O)N([C@@H](C)CO)C[C@H]2C)cc1	T cruzi HTS 62
O=C(NO)c1ccc(C(=O)N/N=C/c2ccco2)cc1	none
Cc1ccc(S(=O)(=O)N(C)C[C@H]2Oc3c(NC(=O)Nc4ccc(C(F)(F)F)cc4)cccc3C(=O)N([C@@H](C)CO)C[C@H]2C)cc1	T cruzi HTS 79
Cc1ccc(S(=O)(=O)Nc2ccc3c(c2)CC(=O)N([C@H](C)CO)C[C@@H](C)[C@H](CN(C)Cc2ccc4c(c2)OCO4)O3)cc1	T cruzi HTS 61.4
CN(CCO)c1ccc(/C=N/NC(=O)c2cccc(C(=O)NO)c2)cc1	none
C[C@H]1CN([C@@H](C)CO)C(=O)c2cc(NC(=O)Nc3cccc4ccccc34)ccc2O[C@H]1CN(C)Cc1ccc2c(c1)OCO2	T cruzi HTS 61.3
COc1ccc(CN(C)C[C@H]2Oc3ccc(NC(=O)C4CCCCC4)cc3CC(=O)N([C@@H](C)CO)C[C@@H]2C)cc1	T cruzi HTS 64 (no result: A1 apoptosis 2)
C[C@@H]1CN([C@H](C)CO)C(=O)c2cc(N(C)C)ccc2O[C@@H]1CN(C)Cc1ccc(Cl)c(Cl)c1	none
COc1cccc(S(=O)(=O)N(C)C[C@@H]2Oc3ncc(C#CCN(C)C)cc3C(=O)N([C@H](C)CO)C[C@@H]2C)c1	none
CC1(C)[C@H]2CC=C(/C=N\NC(=O)c3cccc(C(=O)NO)c3)[C@@H]1C2	none (no result: A1 apoptosis 2)
COc1ccc(S(=O)(=O)Nc2ccc3c(c2)CC(=O)N([C@H](C)CO)C[C@@H](C)[C@H](CN(C)S(=O)(=O)c2ccc(Cl)cc2)O3)cc1	none (no result: A1 apoptosis 2)
C[C@@H]1CN([C@@H](C)CO)C(=O)c2cc(NS(=O)(=O)c3ccc(F)cc3)ccc2O[C@H]1CN(C)Cc1ccc(C(=O)Nc2ccccc2N)cc1	T cruzi HTS 57
C[C@@H]1CN([C@H](C)CO)C(=O)Cc2cc(NS(=O)(=O)c3ccc(F)cc3)ccc2O[C@@H]1CN(C)Cc1ccc(-c2ccccc2)cc1	T cruzi HTS 68 (no result: A1 apoptosis 2)
Cc1ccc(S(=O)(=O)N(C)C[C@@H]2Oc3ccc(NS(=O)(=O)c4ccc(Cl)cc4)cc3C(=O)N([C@H](C)CO)C[C@@H]2C)cc1	none
O=C(CCCCCCC(=O)N/N=C/c1ccccn1)NO	none (no result: INS-1E rescue, T cruzi HTS)
C[C@@H]1CN([C@@H](C)CO)C(=O)Cc2cc(NS(=O)(=O)c3ccc(F)cc3)ccc2O[C@H]1CN(C)Cc1ccccc1	none (no result: INS-1E rescue, T cruzi HTS)
C[C@@H]1CN([C@@H](C)CO)C(=O)Cc2cc(NC(=O)Nc3ccc(C(F)(F)F)cc3)ccc2O[C@@H]1CN(C)Cc1ccccc1	T cruzi HTS 58 (no result: A1 apoptosis 2)
C[C@@H]1CN([C@@H](C)CO)C(=O)Cc2cc(NC(=O)Nc3ccc(C(F)(F)F)cc3)ccc2O[C@H]1CN(C)Cc1ccc(Cl)c(Cl)c1	none (no result: INS-1E rescue, T cruzi HTS)
Cn1cc(/C=N/NC(=O)CCCCCC(=O)NO)c2ccccc21	none (no result: INS-1E rescue, T cruzi HTS)
